In ChEMBL document CHEMBL3763128, “Synthesis and antibacterial evaluation of novel 4″-glycyl linked quinolyl-azithromycins with potent activity against macrolide-resistant pathogens” (2016):
Values after ≈ are worked out from the molar mass of the structure shown.

Assays:
Assay type in all cases: functional
Staphylococcus aureus [1] = experiment: Antibacterial activity against efflux mediated macrolide resistant Staphylococcus aureus by agar microdilution method
How it was run: (§1)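 Agar microdilution per NCCLS guidelines; MIC reported in μg/mL; differences treated as significant only when more than a factor of 2 (one dilution) apart.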

Staphylococcus aureus [2] = experiment: Antibacterial activity against constitutive macrolide-lincosamide-streptogramin B resistant Staphylococcus aureus by agar microdilution method; how it was run: as §1
Streptococcus pneumoniae [3] = experiment: Antibacterial activity against constitutive macrolide-lincosamide-streptogramin B resistant Streptococcus pneumoniae by agar microdilution method; how it was run: as §1
Streptococcus pneumoniae [4] = experiment: Antibacterial activity against erythromycin-susceptible Streptococcus pneumoniae by agar microdilution method
How it was run: (§2)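 MIC by agar microdilution following NCCLS guidelines. Values in μg/mL. Only differences of more than one twofold dilution were treated as significant. Ery-S denotes erythromycin-susceptible strains.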

Haemophilus influenzae = experiment: Antibacterial activity against Haemophilus influenzae by agar microdilution method; how it was run: as §2
Staphylococcus aureus [5] = experiment: Antibacterial activity against erythromycin-susceptible Staphylococcus aureus by agar microdilution method; how it was run: as §2
Staphylococcus aureus [6] = experiment: Antibacterial activity against inducibly macrolide-lincosamide-streptogramin B resistant Staphylococcus aureus by agar microdilution method; how it was run: as §1
Streptococcus pyogenes [7] = experiment: Antibacterial activity against erythromycin-susceptible Streptococcus pyogenes by agar microdilution method; how it was run: as §2
Streptococcus pyogenes [8] = experiment: Antibacterial activity against inducibly macrolide-lincosamide-streptogramin B resistant Streptococcus pyogenes by agar microdilution method; how it was run: as §1
Streptococcus pyogenes [9] = experiment: Antibacterial activity against constitutive macrolide-lincosamide-streptogramin B resistant Streptococcus pyogenes by agar microdilution method; how it was run: as §1
Streptococcus pyogenes [10] = experiment: Antibacterial activity against efflux mediated macrolide resistant Streptococcus pyogenes by agar microdilution method; how it was run: as §1
Moraxella catarrhalis = experiment: Antibacterial activity against Moraxella catarrhalis by agar microdilution method; how it was run: as §2
Streptococcus pneumoniae [11] = experiment: Antibacterial activity against efflux mediated macrolide resistant Streptococcus pneumoniae by agar microdilution method; how it was run: as §1

Row | Compound | MIC (Staphylococcus aureus [1]) [µg/mL] | MIC (Staphylococcus aureus [2]) [µg/mL] | MIC (Streptococcus pneumoniae [3]) [µg/mL] | MIC (Streptococcus pneumoniae [4]) [µg/mL] | MIC (Haemophilus influenzae) [µg/mL] | MIC (Staphylococcus aureus [5]) [µg/mL] | MIC (Staphylococcus aureus [6]) [µg/mL] | MIC (Streptococcus pyogenes [7]) [µg/mL] | MIC (Streptococcus pyogenes [8]) [µg/mL] | MIC (Streptococcus pyogenes [9]) [µg/mL] | MIC (Streptococcus pyogenes [10]) [µg/mL] | MIC (Moraxella catarrhalis) [µg/mL] | MIC (Streptococcus pneumoniae [11]) [µg/mL]
1 | CCC1OC(=O)[C@H](C)[C@@H](O[C@H]2C[C@@](C)(OC)[C@@H](OC(=O)CNCCCNCCOCCOCCNc3cc4c(cc3F)c(=O)c(C(=O)O)cn4C3CC3)[C@H](C)O2)C(C)[C@@H](O[C@@H]2O[C@H](C)C[C@H](N(C)C)[C@H]2O)[C@](C)(O)C[C@@H](C)CN(C)[C@H](C)[C@@H](O)[C@]1(C)O (single isomer, unassigned) | 2 (≈ 1.61 µM) | > 64 | 2 (≈ 1.61 µM) | ≤ 0.125 | 4 (≈ 3.23 µM) | ≤ 0.125 | 4 (≈ 3.23 µM) | ≤ 0.125 | 0.5 (≈ 0.403 µM) | 4 (≈ 3.23 µM) | 1 (≈ 0.807 µM) | 2 (≈ 1.61 µM) | 1 (≈ 0.807 µM)
2 | CCC1OC(=O)[C@H](C)[C@@H](O[C@H]2C[C@@](C)(OC)[C@@H](OC(=O)CNCCCNCCOCCNc3cc4c(=O)c(C(=O)O)cn(C5CC5)c4cc3Cl)[C@H](C)O2)C(C)[C@@H](O[C@@H]2O[C@H](C)C[C@H](N(C)C)[C@H]2O)[C@](C)(O)C[C@@H](C)CN(C)[C@H](C)[C@@H](O)[C@]1(C)O (single isomer, unassigned) | 0.5 (≈ 0.413 µM) | > 64 | 0.25 (≈ 0.206 µM) | ≤ 0.125 | 2 (≈ 1.65 µM) | ≤ 0.125 | 0.5 (≈ 0.413 µM) | ≤ 0.125 | 0.25 (≈ 0.206 µM) | 1 (≈ 0.825 µM) | 0.5 (≈ 0.413 µM) | 0.25 (≈ 0.206 µM) | 0.25 (≈ 0.206 µM)
3 | CCC1OC(=O)[C@H](C)[C@@H](O[C@H]2C[C@@](C)(OC)[C@@H](OC(=O)CNCCCNCCOCCNc3cc4c(cc3F)c(=O)c(C(=O)O)cn4C3CC3)[C@H](C)O2)C(C)[C@@H](O[C@@H]2O[C@H](C)C[C@H](N(C)C)[C@H]2O)[C@](C)(O)C[C@@H](C)CN(C)[C@H](C)[C@@H](O)[C@]1(C)O (single isomer, unassigned) | 1 (≈ 0.836 µM) | > 64 | 2 (≈ 1.67 µM) | ≤ 0.125 | 2 (≈ 1.67 µM) | 0.25 (≈ 0.209 µM) | 2 (≈ 1.67 µM) | ≤ 0.125 | 0.5 (≈ 0.418 µM) | 4 (≈ 3.35 µM) | 2 (≈ 1.67 µM) | 1 (≈ 0.836 µM) | 0.25 (≈ 0.209 µM)
4 | CC[C@H]1OC(=O)[C@@H](C)[C@H](O[C@@H]2C[C@](C)(OC)[C@H](OC(=O)CNC(=O)CCNCCOCCOCCNc3cc4c(=O)c(C(=O)O)cn(C5CC5)c4cc3Cl)[C@@H](C)O2)[C@H](C)[C@H](O[C@H]2O[C@@H](C)C[C@@H](N(C)C)[C@@H]2O)[C@@](C)(O)C[C@H](C)CN(C)[C@@H](C)[C@H](O)[C@@]1(C)O (stereo in doubt) | 0.5 (≈ 0.394 µM) | > 64 | 4 (≈ 3.15 µM) | ≤ 0.125 | 4 (≈ 3.15 µM) | ≤ 0.125 | 4 (≈ 3.15 µM) | ≤ 0.125 | 1 (≈ 0.787 µM) | 8 (≈ 6.3 µM) | 2 (≈ 1.57 µM) | 1 (≈ 0.787 µM) | 1 (≈ 0.787 µM)
5 | CC[C@H]1OC(=O)[C@@H](C)[C@H](O[C@@H]2C[C@](C)(OC)[C@H](OC(=O)CNCCCNCCOCCOCCNc3cc4c(=O)c(C(=O)O)cn(C5CC5)c4cc3Cl)[C@@H](C)O2)[C@H](C)[C@H](O[C@H]2O[C@@H](C)C[C@@H](N(C)C)[C@@H]2O)[C@@](C)(O)C[C@H](C)CN(C)[C@@H](C)[C@H](O)[C@@]1(C)O (stereo in doubt) | 1 (≈ 0.796 µM) | > 64 | 1 (≈ 0.796 µM) | ≤ 0.125 | 2 (≈ 1.59 µM) | ≤ 0.125 | 1 (≈ 0.796 µM) | ≤ 0.125 | 0.25 (≈ 0.199 µM) | 2 (≈ 1.59 µM) | 1 (≈ 0.796 µM) | 0.5 (≈ 0.398 µM) | 0.5 (≈ 0.398 µM)
6 | CC[C@H]1OC(=O)[C@@H](C)[C@H](O[C@@H]2C[C@](C)(OC)[C@H](OC(=O)CNC(=O)CCNCCNc3cc4c(=O)c(C(=O)O)cn(C5CC5)c4cc3Cl)[C@@H](C)O2)[C@H](C)[C@H](O[C@H]2O[C@@H](C)C[C@@H](N(C)C)[C@@H]2O)[C@@](C)(O)C[C@H](C)CN(C)[C@@H](C)[C@H](O)[C@@]1(C)O (stereo in doubt) | 0.5 (≈ 0.423 µM) | > 64 | 0.5 (≈ 0.423 µM) | ≤ 0.125 | 0.5 (≈ 0.423 µM) | ≤ 0.125 | 1 (≈ 0.846 µM) | ≤ 0.125 | 0.25 (≈ 0.212 µM) | 0.5 (≈ 0.423 µM) | 0.25 (≈ 0.212 µM) | 0.125 (≈ 0.106 µM) | 0.25 (≈ 0.212 µM)
